ChEMBL document CHEMBL1124121, “Occurrence and pharmacological significance of metabolic ortho-hydroxylation of 5- and 8-hydroxy-2-(di-n-propylamino)tetralin” (1988)
The source made the active and inactive calls. No cut-off for these calls is given here.

Columns and labels:
[1] = species on record: Rattus norvegicus; experiment: Effect on dopamine accumulation in striatum of rat.; assay type: functional
[2] = species on record: Rattus norvegicus; experiment: Effect on 5-HTP accumulation in limbic system of rat; Inactive; assay type: functional, organism-based
[3] = tested on: Rattus norvegicus; experiment: Brain Concentration at 25 (umol/kg, sc) without tropolone pretreatment in rat cerebellum; assay type: functional, organism-based
Outline: (§1)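 Male Wistar rats dosed sc in the neck with compound in saline (1 mL/kg), with or without tropolone pretreatment. Killed by decapitation 45 min later; striatum, cerebellum and cortex dissected and frozen at -80 °C. Perchloric acid extracts purified over Sephadex G10 and the formic acid eluate analysed by reversed-phase HPLC with electrochemical detection. Mean ± SEM, n = 4.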

[4] = tested on: Rattus norvegicus; experiment: Brain Concentration of 5,6-di-OH-DPAT after 25 (umol/kg) sc administration with tropolone pretreatment in rat cerebellum; assay type: functional, organism-based; outline: as §1
[5] = tested on: Rattus norvegicus; experiment: Brain Concentration of 5,6-di-OH-DPAT after 25 (umol/kg) sc administration without tropolone pretreatment in rat cortex; assay type: functional, organism-based; outline: as §1
[6] = tested on: Rattus norvegicus; experiment: Brain Concentration at 25 (umol/kg, sc) with tropolone pretreatment in rat cerebellum; assay type: functional, organism-based; outline: as §1
[7] = tested on: Rattus norvegicus; experiment: Brain Concentration at 25 (umol/kg, sc) with tropolone pretreatment in rat striatum; assay type: functional, organism-based; outline: as §1
[8] = tested on: Rattus norvegicus; experiment: Brain Concentration at 25 (umol/kg, sc) without tropolone pretreatment in rat striatum; assay type: functional, organism-based; outline: as §1
[9] = Ratio of Km to that Vmax in crude rat liver microsomes was determined; conditions: Microsome
[10] = species on record: Rattus norvegicus; experiment: Effect on dopamine accumulation in hemispheres of rat; Inactive; assay type: functional, organism-based
[11] = tested on: Rattus norvegicus; experiment: Brain Concentration at 25 (umol/kg, sc) without tropolone pretreatment in rat cortex; assay type: functional, organism-based; outline: as §1
[12] = species on record: Rattus norvegicus; experiment: Apparent kinetic constant(Km) for the aromatic hydroxylation on crude rat liver microsomes.; assay type: functional, organism-based
Outline: (§2)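 Crude rat liver microsomes (0.5 mg protein/mL) were incubated with substrate at 37 °C for 3 min in 0.1 M Tris, pH 7.4, with 0.1 mM NADPH and MgCl₂. The reaction was stopped with perchloric acid. Catechol products in the supernatant were measured by HPLC with electrochemical detection. Apparent Km and Vmax came from Lineweaver-Burk plots of 3–4 substrate concentrations, each run in triplicate.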

[13] = tested on: Rattus norvegicus; experiment: Brain Concentration of 5,6-di-OH-DPAT after 25 (umol/kg) sc administration without tropolone pretreatment in rat cerebellum; assay type: functional, organism-based; outline: as §1
[14] = tested on: Rattus norvegicus; experiment: Brain Concentration of 5,6-di-OH-DPAT after 25 (umol/kg) sc administration with tropolone pretreatment in rat cortex; assay type: functional, organism-based; outline: as §1
[15] = tested on: Rattus norvegicus; experiment: Brain Concentration at 25 (umol/kg, sc) with tropolone pretreatment in rat cortex; assay type: functional, organism-based; outline: as §1
[16] = tested on: Rattus norvegicus; experiment: Brain Concentration of 5,6-di-OH-DPAT after 25 (umol/kg) sc administration with tropolone pretreatment in rat striatum; assay type: functional, organism-based; outline: as §1
[17] = species on record: Rattus norvegicus; experiment: Effect on 5-HTP accumulation in hemispheres of rat; Inactive; assay type: functional, organism-based
[18] = species on record: Rattus norvegicus; experiment: Effect on 5-HTP accumulation in striatum of rat; Inactive; assay type: functional, organism-based
[19] = species on record: Rattus norvegicus; experiment: Effect on dopamine accumulation in limbic system of rat.; assay type: functional
[20] = species on record: Rattus norvegicus; experiment: Apparent kinetic constant(Vmax) for the aromatic hydroxylation on crude rat liver microsomes at 1 mg of protein; assay type: functional; outline: as §2
[21] = tested on: Rattus norvegicus; experiment: Brain Concentration of 5,6-di-OH-DPAT after 25 (umol/kg) sc administration without tropolone pretreatment in rat striatum; assay type: functional, organism-based; outline: as §1
[22] = tested on: Rattus norvegicus; experiment: post-synaptic effect was assayed by the increase in locomotor activity (reserpine pretreatment), at 12.5 umol/kg; assay type: functional
Outline: (§3)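 Male Sprague-Dawley rats pretreated sc in the neck with reserpine (5 mg/kg), then given the compound sc in the neck (n = 4). Placed singly in motility meters immediately after dosing; locomotor counts accumulated over 0–30 min. Student's t test.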

[23] = species on record: Rattus norvegicus; experiment: Apparent kinetic constant(Km) for the O-Methylation on crude rat liver microsomes.; assay type: functional, organism-based
[24] = species on record: Rattus norvegicus; experiment: Apparent kinetic constant(Vmax) for the O-Methylation on crude rat liver microsomes at 1 mg of protein; assay type: functional
[25] = species on record: Rattus norvegicus; experiment: Effect on dopamine accumulation in limbic system of rat; Inactive; assay type: functional, organism-based
[26] = species on record: Rattus norvegicus; experiment: Effect on 5-HTP accumulation in striatum of rat.; assay type: functional
[27] = species on record: Rattus norvegicus; experiment: Effect on dopamine accumulation in striatum of rat; Inactive; assay type: functional, organism-based
[28] = species on record: Rattus norvegicus; experiment: Effect on 5-HTP accumulation in limbic system of rat.; assay type: functional
[29] = species on record: Rattus norvegicus; experiment: Effect on 5-HTP accumulation in hemispheres of rat.; assay type: functional
[30] = species on record: Rattus norvegicus; experiment: Effect on dopamine accumulation in hemispheres of rat.; assay type: functional
[31] = tested on: Rattus norvegicus; experiment: post-synaptic effect was assayed by the increase in locomotor activity (reserpine pretreatment), at 3.15 umol/kg; assay type: functional; outline: as §3
[32] = tested on: Rattus norvegicus; experiment: post-synaptic effect was assayed by the increase in locomotor activity (reserpine pretreatment), at 0.25 umol/kg; assay type: functional; outline: as §3
[33] = tested on: Rattus norvegicus; experiment: Brain Concentration of 7,8-di-OH-DPAT after 15(umol/kg) sc administration with tropolone pretreatment in rat cerebellum; assay type: functional, organism-based; outline: as §1
[34] = tested on: Rattus norvegicus; experiment: Brain Concentration at 15(umol/kg, sc) without tropolone pretreatment in rat striatum; assay type: functional, organism-based; outline: as §1
[35] = tested on: Rattus norvegicus; experiment: Brain Concentration of 7,8-di-OH-DPAT after 15(umol/kg) sc administration with tropolone pretreatment in rat cortex; assay type: functional, organism-based; outline: as §1
[36] = tested on: Rattus norvegicus; experiment: Brain Concentration at 15(umol/kg, sc) without tropolone pretreatment in rat cerebellum; assay type: functional, organism-based; outline: as §1
[37] = tested on: Rattus norvegicus; experiment: Brain Concentration of 7,8-di-OH-DPAT after 15(umol/kg) sc administration without tropolone pretreatment in rat cortex; assay type: functional, organism-based; outline: as §1
[38] = tested on: Rattus norvegicus; experiment: Brain Concentration at 15(umol/kg, sc) with tropolone pretreatment in rat cerebellum; assay type: functional, organism-based; outline: as §1
[39] = tested on: Rattus norvegicus; experiment: Brain Concentration of 7,8-di-OH-DPAT after 15(umol/kg) sc administration without tropolone pretreatment in rat striatum; assay type: functional, organism-based; outline: as §1
[40] = tested on: Rattus norvegicus; experiment: Brain Concentration at 15(umol/kg, sc) without tropolone pretreatment in rat cortex; assay type: functional, organism-based; outline: as §1
[41] = tested on: Rattus norvegicus; experiment: Brain Concentration at 15(umol/kg, sc) with tropolone pretreatment in rat cortex; assay type: functional, organism-based; outline: as §1
[42] = tested on: Rattus norvegicus; experiment: Brain Concentration of 7,8-di-OH-DPAT after 15(umol/kg) sc administration with tropolone pretreatment in rat striatum; assay type: functional, organism-based; outline: as §1
[43] = tested on: Rattus norvegicus; experiment: Brain Concentration of 7,8-di-OH-DPAT after 15(umol/kg) sc administration without tropolone pretreatment in rat cerebellum; assay type: functional, organism-based; outline: as §1
[44] = tested on: Rattus norvegicus; experiment: Brain Concentration at 15(umol/kg, sc) with tropolone pretreatment in rat striatum; assay type: functional, organism-based; outline: as §1

| Compound | ED50 [1] | ED50 [2] | Ratio [9] | ED50 [10] | ED50 [17] | ED50 [18] | ED50 [19] | Km [23] | Vmax [24] | ED50 [26] | ED50 [28] | ED50 [29] | also measured |
| --- | --- | --- | --- | --- | --- | --- | --- | --- | --- | --- | --- | --- | --- |
| CCCN(CCC)C1CCc2c(O)cccc2C1 (configuration not stated) [5-OH-DPAT] | 0.009 µmol/kg | inactive | 19600 | inactive | inactive | inactive | 0.011 µmol/kg |  |  |  |  |  | Concentration [3]: 8.5 nM/g; Concentration [4]: 0.3 nM/g; Concentration [5]: 0.08 nM/g; Concentration [6]: 9.4 nM/g; Concentration [7]: 11.9 nM/g; Concentration [8]: 10.8 nM/g; Concentration [11]: 12.1 nM/g; Km [12]: 60 µM; Concentration [13]: 0.08 nM/g; Concentration [14]: 0.37 nM/g; Concentration [15]: 12.7 nM/g; Concentration [16]: 0.43 nM/g; Vmax [20]: 1180 pM/min; Concentration [21]: 0.2 nM/g |
| CCCN(CCC)C1CCc2c(cccc2OC)C1 (configuration not stated) | 0.018 µmol/kg | inactive |  | inactive | inactive | inactive | 0.013 µmol/kg |  |  |  |  |  |  |
| CCCN(CCC)C1CCc2c(ccc(O)c2OC)C1 (configuration not stated) | 0.125 µmol/kg | inactive |  | inactive | inactive | inactive | 0.16 µmol/kg |  |  |  |  |  | Motor activity [22]: <204 |
| CCCN1CCC[C@@H](c2ccc(O)c(O)c2)C1 |  |  |  |  |  |  |  | 77 µM | 37000 pM/min |  |  |  |  |
| CCCN(CCC)C1CCc2cccc(OC)c2C1 (configuration not stated) |  |  |  |  |  |  |  |  |  | 0.29 µmol/kg | 0.34 µmol/kg | 0.23 µmol/kg | ED50 [25]: inactive; ED50 [27]: inactive |
| CCCN(CCC)C1CCc2ccc(O)c(OC)c2C1 (configuration not stated) | 0.35 µmol/kg |  |  | inactive |  |  | 0.314 µmol/kg |  |  | 2.06 µmol/kg | 1.49 µmol/kg | 1.62 µmol/kg | Motor activity [22]: <149 |
| CCCN(CCC)[C@@H]1CCc2ccc(O)cc2C1 | 0.17 µmol/kg | inactive |  | inactive | inactive | inactive | 0.18 µmol/kg |  |  |  |  |  |  |
| CCCN(CCC)C1CCc2ccc(O)c(O)c2C1 (configuration not stated) | 0.977 µmol/kg |  | 117 |  |  |  | 0.986 µmol/kg | 2400 µM | 280 pM/min | 1.39 µmol/kg | 1.53 µmol/kg | 1.05 µmol/kg | ED50 [30]: 1.75 µmol/kg; Motor activity [31]: <31 |
| CCCN(CCC)C1CCc2c(ccc(O)c2O)C1 (configuration not stated) | 0.007 µmol/kg | inactive | 5000 | inactive | inactive | inactive | 0.007 µmol/kg | 80 µM | 400 pM/min |  |  |  | Motor activity [32]: <529 |
| CCCN(CCC)C1CCc2cccc(O)c2C1 (configuration not stated) [8-OH-DPAT] |  |  |  | inactive |  |  |  |  |  | 0.045 µmol/kg | 0.048 µmol/kg | 0.068 µmol/kg | Concentration [33]: 0.54 nM/g; ED50 [25]: inactive; Concentration [34]: 10.3 nM/g; Concentration [35]: 0.7 nM/g; Concentration [36]: 8.1 nM/g; Concentration [37]: 0.64 nM/g; Concentration [38]: 9 nM/g; Concentration [39]: 0.65 nM/g; ED50 [27]: inactive; Concentration [40]: 10.7 nM/g; Concentration [41]: 13.2 nM/g; Concentration [42]: 0.58 nM/g; Concentration [43]: 0.5 nM/g; Concentration [44]: 12.3 nM/g |
